# From ChEMBL document CHEMBL1153954, “Promiscuous aggregate-based inhibitors promote enzyme unfolding” (J Med Chem, 2009)
# The source made the active and inactive calls. The calls are words filed in the database; no cut-off is given here.
# Target: AmpC (Escherichia coli) (UniProt Q83TT7)
# Assay: Inhibition of Escherichia coli AmpC assessed as induction of protein unfolding measured by trypsin mediated degradation of compound-AmpC enzyme complex at 250 uM after 15 mins by gel electrophoresis
# Method in brief: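 AmpC β-lactamase (0.5 μM) in 50 mM KPi, pH 7.0, with or without aggregator at 250 μM (1% DMSO final). Trypsin (0.01 or 0.025 mg/mL) added after 5 min. Digestion ran at room temperature for 0 min to 4 h. Samples were boiled 2 min in DTT-containing loading buffer, run on SDS-PAGE, and the β-lactamase band was scored against compound-free enzyme.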
# Sequence of AmpC (Escherichia coli) (Q83TT7 as listed by the source): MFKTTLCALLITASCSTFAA
smiles,measurement,value
Nc1c(/N=N/c2ccc(-c3ccc(/N=N/c4cc(S(=O)(=O)O)c5ccccc5c4N)cc3)cc2)cc(S(=O)(=O)O)c2ccccc12,Activity,Active
